We go through 27 compounds from ChEMBL document CHEMBL2331117 (J Med Chem, 2013).

In data set [1] the target is T1, Cytochrome P450 2C8 (Homo sapiens, UniProt P10632).
T1 sequence (P10632 whole entry): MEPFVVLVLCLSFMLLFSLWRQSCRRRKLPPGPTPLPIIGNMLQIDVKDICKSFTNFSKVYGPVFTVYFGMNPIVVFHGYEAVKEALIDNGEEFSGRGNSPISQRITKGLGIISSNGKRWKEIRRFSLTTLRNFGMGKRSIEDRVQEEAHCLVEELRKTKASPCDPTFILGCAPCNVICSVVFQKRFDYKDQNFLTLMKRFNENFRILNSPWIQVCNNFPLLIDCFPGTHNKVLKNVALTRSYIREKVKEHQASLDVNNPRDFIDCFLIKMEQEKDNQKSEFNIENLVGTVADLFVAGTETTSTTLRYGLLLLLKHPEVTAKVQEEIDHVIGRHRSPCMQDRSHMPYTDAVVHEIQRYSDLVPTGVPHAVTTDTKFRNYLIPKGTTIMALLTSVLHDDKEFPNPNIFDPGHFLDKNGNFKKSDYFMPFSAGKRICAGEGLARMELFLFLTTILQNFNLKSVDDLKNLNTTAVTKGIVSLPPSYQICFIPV
Description: Inhibition of CYP2C8 (unknown origin). Type of data set: ADME.

Data set [2] in a line: Inhibition of mTORC1-mediated phosphorylation of S6 at serine 240/244 in human PC3 cells after 3 hrs by ELISA. The settings on record: PC-3, 3 h. Type of data set: cell-based.
For data set [3], the target named is Cytochrome P450 2C9 (Homo sapiens, UniProt P11712). Description: Inhibition of CYP2C9 (unknown origin). Type of data set: ADME.
Data set [4] addresses Phosphatidylinositol 4,5-bisphosphate 3-kinase catalytic subunit alpha isoform (Homo sapiens, UniProt P42336). Description: Inhibition of PI3Kalpha (unknown origin) using PIP2 as substrate after 2 hrs by luminescence assay.
Data set [5] concerns the target Cytochrome P450 2D6 (Homo sapiens, UniProt P10635). Description: Inhibition of CYP2D6 (unknown origin). Type of data set: ADME.
Data set [6] can be described thus: Inhibition of mTORC1 (unknown origin)-mediated 4EBP1 phosphorylation after 120 mins by ELISA. Also noted: species or system Homo sapiens.
A short description of data set [7]: Inhibition of mTORC2-mediated phosphorylation of AKT at serine 473 in human PC3 cells after 2 hrs and 50 mins by ELISA. The data set is classed as cell-based. The settings on record: PC-3. An outline of the steps:
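Compound in 0.3% DMSO was added for 2 h 50 min, followed by 10 min stimulation with 20 ng/mL EGF. After formaldehyde fixation, pAKT (S473) and total AKT were detected by chemiluminescent cell ELISA. IC50 came from pAKT normalized to total AKT, relative to DMSO control. Mean, n ≥ 2.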

Data set [8] in a line: Metabolic stability in mouse liver microsomes after 30 mins. The data set is classed as ADME, Microsome. The settings on record: read-out: Stability.
For data set [9], the target named is Cytochrome P450 3A4 (Homo sapiens, UniProt P08684). Description: Inhibition of CYP3A4 (unknown origin). Type of data set: ADME.
Data set [10] is described as follows: Apparent permeability across MDCK cells. Type of data set: ADME, cell-based, Canis lupus familiaris. The settings on record: dog.
The nature of data set [11]: Plasma concentration in mouse at 100 mg/kg, po after 4 hrs. Type of data set: ADME, organism-based. Also noted: dose 100 mg/kg, route oral.
A short description of data set [12]: Plasma concentration in mouse at 100 mg/kg, po after 1 hr. The data set is classed as ADME, organism-based. Also noted: dose 100 mg/kg, route oral.

SMILES strings stand for the structures.

Sequence of Cytochrome P450 2D6 (P10635 whole entry): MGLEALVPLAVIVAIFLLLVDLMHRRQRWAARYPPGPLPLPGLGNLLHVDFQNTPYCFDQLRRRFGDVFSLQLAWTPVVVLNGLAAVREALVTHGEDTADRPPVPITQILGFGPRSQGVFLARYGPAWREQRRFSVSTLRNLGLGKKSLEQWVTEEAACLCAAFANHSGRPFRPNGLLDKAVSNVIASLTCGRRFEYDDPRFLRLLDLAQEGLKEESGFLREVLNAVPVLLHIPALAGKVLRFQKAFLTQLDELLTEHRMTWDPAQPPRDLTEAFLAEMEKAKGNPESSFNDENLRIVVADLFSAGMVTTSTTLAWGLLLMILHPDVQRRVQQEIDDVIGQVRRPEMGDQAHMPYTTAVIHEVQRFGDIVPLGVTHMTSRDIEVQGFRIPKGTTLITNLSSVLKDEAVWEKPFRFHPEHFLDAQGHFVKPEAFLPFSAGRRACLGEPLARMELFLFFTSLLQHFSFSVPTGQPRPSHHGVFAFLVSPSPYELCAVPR
Sequence of Phosphatidylinositol 4,5-bisphosphate 3-kinase catalytic subunit alpha isoform (P42336 whole entry, canonical isoform): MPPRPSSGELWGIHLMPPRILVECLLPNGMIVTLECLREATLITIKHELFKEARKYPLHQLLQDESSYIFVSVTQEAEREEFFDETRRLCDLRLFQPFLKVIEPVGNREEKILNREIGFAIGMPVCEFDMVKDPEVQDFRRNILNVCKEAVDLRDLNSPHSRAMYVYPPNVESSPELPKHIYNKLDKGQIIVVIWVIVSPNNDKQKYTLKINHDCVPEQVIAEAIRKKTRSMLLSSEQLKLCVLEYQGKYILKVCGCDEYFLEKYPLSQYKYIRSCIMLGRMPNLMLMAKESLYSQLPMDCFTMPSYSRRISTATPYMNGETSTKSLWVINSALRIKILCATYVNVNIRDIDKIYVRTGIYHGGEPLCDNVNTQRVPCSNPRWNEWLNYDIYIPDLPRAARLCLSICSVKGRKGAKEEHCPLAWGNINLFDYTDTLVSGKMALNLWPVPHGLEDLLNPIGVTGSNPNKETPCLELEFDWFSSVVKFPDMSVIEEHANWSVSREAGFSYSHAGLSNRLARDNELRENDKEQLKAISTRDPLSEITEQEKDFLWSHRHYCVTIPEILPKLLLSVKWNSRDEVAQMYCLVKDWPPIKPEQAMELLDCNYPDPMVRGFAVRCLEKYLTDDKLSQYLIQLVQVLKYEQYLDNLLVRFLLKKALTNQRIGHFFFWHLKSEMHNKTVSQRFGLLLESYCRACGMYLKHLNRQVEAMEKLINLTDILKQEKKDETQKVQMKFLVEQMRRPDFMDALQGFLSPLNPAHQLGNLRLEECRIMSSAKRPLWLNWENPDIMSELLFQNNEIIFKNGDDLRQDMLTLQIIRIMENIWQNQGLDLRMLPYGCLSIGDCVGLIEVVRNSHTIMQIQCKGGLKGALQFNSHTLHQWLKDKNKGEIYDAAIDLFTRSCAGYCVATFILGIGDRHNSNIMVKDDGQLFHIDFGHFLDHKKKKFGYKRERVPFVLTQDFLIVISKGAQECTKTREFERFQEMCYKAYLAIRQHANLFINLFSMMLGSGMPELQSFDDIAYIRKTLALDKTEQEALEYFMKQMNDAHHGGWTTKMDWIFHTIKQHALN
Sequence of Cytochrome P450 3A4 (P08684 whole entry): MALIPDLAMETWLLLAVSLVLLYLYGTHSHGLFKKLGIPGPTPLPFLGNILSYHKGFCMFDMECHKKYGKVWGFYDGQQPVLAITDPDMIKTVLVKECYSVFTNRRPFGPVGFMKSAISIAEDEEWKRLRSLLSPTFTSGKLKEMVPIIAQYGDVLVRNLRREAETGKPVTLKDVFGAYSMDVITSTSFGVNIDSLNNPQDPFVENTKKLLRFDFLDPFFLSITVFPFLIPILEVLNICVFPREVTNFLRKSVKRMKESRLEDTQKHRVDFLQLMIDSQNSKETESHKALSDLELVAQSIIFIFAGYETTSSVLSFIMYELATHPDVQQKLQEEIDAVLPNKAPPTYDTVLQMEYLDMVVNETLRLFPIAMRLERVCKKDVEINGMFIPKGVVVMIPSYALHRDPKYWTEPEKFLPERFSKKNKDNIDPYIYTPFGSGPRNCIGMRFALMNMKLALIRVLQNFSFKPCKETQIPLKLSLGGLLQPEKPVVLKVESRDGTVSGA
Sequence of Cytochrome P450 2C9 (P11712 whole entry, canonical isoform): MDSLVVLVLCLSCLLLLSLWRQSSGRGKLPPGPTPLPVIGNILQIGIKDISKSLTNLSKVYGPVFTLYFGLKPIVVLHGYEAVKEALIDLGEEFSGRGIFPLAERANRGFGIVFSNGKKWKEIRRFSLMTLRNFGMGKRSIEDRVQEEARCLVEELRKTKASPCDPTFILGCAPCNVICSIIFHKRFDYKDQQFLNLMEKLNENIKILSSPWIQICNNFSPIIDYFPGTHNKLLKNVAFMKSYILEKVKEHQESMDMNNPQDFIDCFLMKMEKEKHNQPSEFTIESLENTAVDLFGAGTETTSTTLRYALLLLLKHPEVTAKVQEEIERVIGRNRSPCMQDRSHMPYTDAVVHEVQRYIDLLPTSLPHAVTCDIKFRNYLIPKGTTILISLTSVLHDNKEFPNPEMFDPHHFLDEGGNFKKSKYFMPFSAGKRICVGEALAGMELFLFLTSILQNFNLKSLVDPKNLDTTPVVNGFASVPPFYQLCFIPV

As for `CCS(=O)(=O)c1ccc(C(=O)N2CCOc3ccc(-c4ccc5nc[nH]c5c4)cc3C2)cc1`, the INH in [1] was 5 µM; in [3], 1.7 µM; in [5] it was 3.3 µM; in data set [9], 2.2 µM. Also, the IC50 in data set [2] worked out at 343 nM; in data set [4], 2170 nM; in data set [6] it was 3.6 nM; in data set [7] it was 1080 nM. The remaining at 0.5 h in data set [8] worked out at 72%.

Turning to `O=C(c1ccc(C(=O)C(F)(F)F)cc1)N1CCOc2ccccc2C1`, the IC50 in [4] and in data set [6] was more than 10000 nM throughout.

On to `CNS(=O)(=O)c1ccc(C(=O)N2CCOc3ccc(-c4ccc5nc[nH]c5c4)cc3C2)cc1`, for which the INH in [1] was 1.6 µM; in [3] it was 1.1 µM; in data set [5], 2.3 µM; in data set [9] it was 2.8 µM. The IC50 in data set [2] was 451 nM; in data set [4], 1090 nM; in [6] it was 3.5 nM; in data set [7], 812 nM. For the same compound, in data set [10], the Papp was found to be 4.2 ×10⁻⁶ cm/s. The remaining at 0.5 h in [8] came to 64%.

Turning to `O=C(c1ccc(C(=O)C(F)(F)F)cc1)N1CCOc2ccc(-c3ccccc3)cc2C1`, the IC50 in data set [4] is 2310 nM; in data set [6], 119 nM.

As to `Cc1cc(C(=O)N2CCOc3ccc(-c4ccc5nc[nH]c5c4)cc3C2)ccc1S(C)(=O)=O`, the IC50 in [2] came out at 591 nM; in data set [4] it was 459 nM; in data set [6], 6.6 nM; in [7] it was 1220 nM. For the same compound, the remaining at 0.5 h in data set [8] came to 68%.

As to `O=C(c1ccc(C(=O)C(F)(F)F)cc1)N1CCOc2ccc(-c3ccc4cn[nH]c4c3)cc2C1`, the half-maximal inhibitory concentration (IC50) was determined as 674 nM in [2], 259 nM in [4] and 3.5 nM in data set [6]. In addition, in data set [8], the remaining at 0.5 h amounted to 60%.

`O=C(c1ccc(C(=O)C(F)(F)F)cc1)N1CCOc2ccc(-c3cn[nH]c3)cc2C1`: the IC50 in data set [2] came out at 718 nM; in data set [4] it was 1050 nM; in data set [6], 29.7 nM. In addition, the remaining at 0.5 h in data set [8] was determined as 3%.

In the case of `O=C(c1ccc(C(F)(F)F)cc1)N1CCOc2ccc(-c3ccc4nc[nH]c4c3)cc2C1`, the INH stood at 3.6 µM in [1], 1.6 µM in data set [3], 3.1 µM in [5] and 1.9 µM in data set [9]. Besides, the 50% inhibitory concentration (IC50) in [2] was determined as 306 nM; in data set [4] it was 1090 nM; in data set [6], 3.5 nM; in data set [7], 680 nM. Besides, the remaining at 0.5 h in data set [8] turned out to be 74%.

`CCc1cc(S(C)(=O)=O)ccc1C(=O)N1CCOc2ccc(-c3ccc4nc[nH]c4c3)cc2C1`: the INH is 5.6 µM in [1], 5.4 µM in data set [3], more than 20 µM in data set [5] and 2 µM in data set [9]. Moreover, the IC50 is 233 nM in data set [2], more than 3000 nM in [4], 5.2 nM in data set [6] and 689 nM in data set [7]. In addition, the remaining at 0.5 h in [8] came to 50%.

Turning to `O=C(c1ccccc1)N1CCOc2ccc(-c3cnc4ccccc4c3)cc2C1`, the IC50 came to 3130 nM in data set [4] and 200 nM in data set [6].

On to `c1ccc2ncc(-c3ccc4c(c3)CNCCO4)cc2c1`, for which the IC50 in [4] and in data set [6] was more than 10000 nM throughout.

With `Cc1nc2ccc(-c3ccc4c(c3)CN(C(=O)c3ccc(C(=O)C(F)(F)F)cc3)CCO4)cc2[nH]1`, the concentration at 4 h in data set [11] was 200 nM. The IC50 in data set [2] was found to be 239 nM; in [4] it was 89 nM; in [6], 0.5 nM. The concentration at 1 h in data set [12] was determined as 1000 nM. Also, the remaining at 0.5 h in data set [8] came to 50%.

On to `CS(=O)(=O)c1ccc(C(=O)N2CCOc3ccc(-c4ccc5nc[nH]c5c4)cc3C2)c(Br)c1`, for which the INH in data set [1] turned out to be 3.4 µM; in data set [3] it was 4.2 µM; in data set [5] it was 9.2 µM; in data set [9], 3 µM. Moreover, the IC50 is 343 nM in data set [2], 693 nM in data set [4], 5.2 nM in [6] and 453 nM in [7]. For the same compound, the remaining at 0.5 h in [8] turned out to be 45%.

With `NS(=O)(=O)c1ccc(C(=O)N2CCOc3ccc(-c4ccc5nc[nH]c5c4)cc3C2)cc1`, the INH in data set [1] worked out at 13.9 µM; in [3], 1.3 µM; in [5], 4.3 µM; in [9], 6.3 µM. The IC50 was 1800 nM in data set [2], 763 nM in [4], 2.9 nM in data set [6] and 1670 nM in data set [7]. Also, the Papp in data set [10] came out at 4.2 ×10⁻⁶ cm/s. For the same compound, the remaining at 0.5 h in [8] is 64%.

Turning to `CC(=O)Nc1cccc(-c2ccc3c(c2)CN(C(=O)c2ccc(C(=O)C(F)(F)F)cc2)CCO3)c1`, the IC50 in data set [4] was 238 nM; in data set [6], 115 nM.

`CC(=O)c1ccc(C(=O)N2CCOc3ccc(-c4ccc5cn[nH]c5c4)cc3C2)cc1`: the IC50 was found to be 1800 nM in [4] and 14 nM in [6].

Regarding `CC(=O)c1ccc(C(=O)N2CCOc3ccc(-c4ccc5cnn(C)c5c4)cc3C2)cc1`, the IC50 in [4] was determined as 2450 nM; in [6] it was 342 nM.

In the case of `CS(=O)(=O)c1ccc(C(=O)N2CCOc3ccc(-c4ccc5nc[nH]c5c4)cc3C2)c(Cl)c1`, the INH in data set [1] was 5.4 µM; in data set [3], 9 µM; in data set [5] it was 9.2 µM; in data set [9] it was 3.5 µM. Also, the IC50 in [2] turned out to be 337 nM; in data set [4] it was 705 nM; in data set [6], 23.2 nM; in [7] it was 1060 nM. Moreover, the remaining at 0.5 h in data set [8] was found to be 58%.

`CS(=O)(=O)c1ccc(C(=O)N2CCOc3ccc(-c4ccc(N)nc4)cc3C2)cc1`: the INH in [1] was more than 20 µM; in data set [3], 18.8 µM; in [5], more than 20 µM; in data set [9], more than 20 µM. For the same compound, the IC50 in [2] came to 1180 nM; in [4], 2900 nM; in [6] it was 13 nM; in data set [7] it was 1970 nM. Moreover, in data set [8], the remaining at 0.5 h stood at 100%.

On to `Cc1c(C(=O)N2CCOc3ccc(-c4ccc5nc[nH]c5c4)cc3C2)ccc(S(C)(=O)=O)c1F`, for which the INH in data set [1] came to 3.4 µM; in data set [3] it was 6.4 µM; in data set [5], 9.6 µM; in [9], 3.4 µM. Moreover, the IC50 worked out at 329 nM in data set [2], 2340 nM in data set [4], 1.4 nM in [6] and 437 nM in data set [7]. Further, the remaining at 0.5 h in data set [8] turned out to be 94%.

`O=C(c1ccc(C(=O)C(F)(F)F)cc1)N1CCOc2ccc(-c3cccnc3)cc2C1`: the IC50 in data set [4] amounted to 1130 nM; in data set [6], 72.7 nM.

Regarding `CCNc1cc(S(C)(=O)=O)ccc1C(=O)N1CCOc2ccc(-c3ccc4nc[nH]c4c3)cc2C1`, the values for the IC50 in [4] and in [6] were more than 3000 nM and 204 nM, respectively.

`Cc1cc(S(C)(=O)=O)ccc1C(=O)N1CCOc2ccc(-c3ccc4nc[nH]c4c3)cc2C1`: the INH in data set [1] is 5.4 µM; in [3], 2.9 µM; in data set [5], 9.3 µM; in [9] it was 4.1 µM. Further, the IC50 in data set [2] was 422 nM; in data set [4] it was more than 3000 nM; in data set [6] it was 5.7 nM; in data set [7], 1010 nM. Moreover, the remaining at 0.5 h in data set [8] was found to be 51%.

Turning to `O=C(c1ccc(C(=O)C(F)(F)F)cc1)N1CCOc2ccc(-c3ccc4[nH]ncc4c3)cc2C1`, the IC50 in [2] was 503 nM; in data set [4], 137 nM; in data set [6], 4.3 nM. In [8], the remaining at 0.5 h was determined as 23%.

Take `CCc1c(C(=O)N2CCOc3ccc(-c4ccc5nc[nH]c5c4)cc3C2)ccc(S(C)(=O)=O)c1F`: the INH in data set [1] is 3.1 µM; in [3] it was 2.2 µM; in data set [5] it was 11.5 µM; in data set [9] it was 2.6 µM. The IC50 in data set [2] was 152 nM; in data set [4] it was more than 3000 nM; in data set [6], 2.9 nM; in [7], 277 nM. In addition, in data set [8], the remaining at 0.5 h worked out at 59%.

In the case of `CCCc1cc(S(C)(=O)=O)ccc1C(=O)N1CCOc2ccc(-c3ccc4nc[nH]c4c3)cc2C1`, the IC50 in data set [2] was 1180 nM; in data set [4] it was more than 3000 nM; in [6], 28 nM; in data set [7] it was 3300 nM. Moreover, in data set [8], the remaining at 0.5 h was determined as 87%.

Consider `O=C(c1ccc(C(=O)C(F)(F)F)cc1)N1CCOc2ccc(-c3ccc4ccccc4c3)cc2C1`, for which the values for the IC50 in data set [4] and in data set [6] were 1460 nM and 73.7 nM, respectively.
